rRNA inh HTS = reduced GFP signal of wild-type E. coli, primary screen, bacterial rRNA inhibitor project, GFP/RFP fluorescence, OD600, single point | E. coli WT GFP vs humanized-ribosome RFP mutants, 24 h; active compounds read low; DMSO median 0, no signal -100 | GFP signal change (wild-type ribosome), % (no concentration beside the values) | hit rate 1.6% among 350,000;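 active means significant combined selectivity score with lowered wild-type GFP, culture density cut under 30%, mutant RFP and density less affected; inactive means any of these conditions unmet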
PGC1a acetyl inh = inhibitors of PGC1a acetylation signal, primary screen, cell-based, U2OS, AlphaScreen, inhibitor mode. AlphaScreen anti-acetyl-lysine; with virally co-expressed GCN5 acetyltransferase. inhibition, % at 15.6 µM. hit rate 0.17% among 350,000. AID 651687, 2012;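 active means every replicate shows inhibition of at least 40%; inconclusive means mean inhibition at least 40% but some replicate below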;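 further: 0% = neutral control wells and 100% = positive control wells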
PglD DTNB = C. jejuni PglD acetyltransferase inhibitors, primary screen, biochemical, DTNB colorimetric, single point | UDP-N-acetylbacillosamine N-acetyltransferase PglD (Campylobacter jejuni) | purified PglD enzyme, DTNB colorimetric CoA detection | inhibition, % at 12.5 µM | hit rate 0.098% among 360,000 | AID 602405, 2012; in the data active means inhibition above about 16%, passing the limit was not always enough; inconclusive means no clear call, values can overlap the other calls
HIV Env fusion = inhibitors of HIV-1 Env-driven cell-cell fusion, primary screen, HeLa-JRFL effector, CEM21 target cells, luciferase; inhibition, % at 12.3 µM; hit rate 1.1% among 360,000;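 active means mean replicate inhibition score of at least 50 and every replicate individually at or above 50; inconclusive means only one of the two criteria met; inactive means mean below 50 and not all replicates reaching 50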;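 further: 0% = plate neutral controls and 100% = maraviroc near 300 nM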
DENV2 CPE rescue = inhibitors of DENV2 cytopathic effect, primary screen, cell-based, plate reader, single concentration | DENV2-infected cells, cytopathic effect rescue | CPE inhibition, % at 9.99 µM | hit rate 1.7% among 350,000 | AID 651640, 2012; in the data active means CPE inhibition above about 20%, passing the limit was not always enough; inconclusive means no clear call, values can overlap the other calls; tested in BHK-21 cells;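 further: 0% = median of neutral control wells and 100% = median of positive control wells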
FN deposition inh = inhibitors of fibronectin matrix deposition, primary screen, AH1F cells, Alexa488-fibronectin fluorescence, plate reader. AH1F fibroblasts, overnight. inhibition, % at 12.6 µM. hit rate 0.086% among 350,000. AID 743247, 2014;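 active means mean inhibition across replicates of 30% or more, regardless of how many single replicates reach that level; inconclusive means mean under 30% yet at least half of replicates reach 30%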;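 further: positive control wells lacked labelled fibronectin entirely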
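Schedule: 1 h cell adhesion before compound, then overnight fibronectin incubation; test system: AH1F fibroblast monolayer depositing Alexa488-labelled fibronectin into matrix; quantity: 10000 AH1F cells per well; probe or stimulus: fluorescent fibronectin at 24 nM final; signal: fluorescence, ex 485 nm, em 525 nm; evaluation: percent inhibition as loss of matrix-bound fibronectin fluorescence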
* hit, by the source's call; ? = inconclusive; . = not tested or not shown; ! = not confirmed by another sample; [ ] = remark or other dose. Rows were chosen to be rich in hits. Some 3.5% of all compounds tested hit in one or more screens of this group.

SMILES	rRNA inh HTS	PGC1a acetyl inh	PglD DTNB	HIV Env fusion	DENV2 CPE rescue	FN deposition inh
C[C@H]1CCCCO[C@H](CN(C)Cc2ccc(C(F)(F)F)cc2)[C@@H](C)CN([C@@H](C)CO)C(=O)c2cc(NS(=O)(=O)c3ccc(F)cc3)ccc2O1	-0.4	12.8	3.2	68.1*[16.7 µM]	7.5	-1.1
O=C(O)C[C@H]1C=C[C@H](NC(=O)Nc2ccccc2)[C@@H](CO)O1	6.6	-5.1	-3.0	3.3[16.7 µM]	14.8	0.8
C[C@@H]1CN([C@H](C)CO)C(=O)c2cccc(NC(=O)Nc3ccccc3)c2O[C@H]1CN(C)C(=O)Nc1ccccc1	-5.9	-6.3	0.8	26.9[16.7 µM]	52.3*	-3.0
COc1ccc(NC(=O)Nc2ccc3c(c2)C(=O)N([C@H](C)CO)C[C@H](C)[C@H](CN(C)CC2CCCCC2)OCCCC[C@@H](C)O3)cc1	4.2	-7.5	-3.1	3.7[16.7 µM]	6.0	.
CN(C)CC(=O)N[C@H]1C=C[C@@H](CC(=O)NCCN2CCCCC2)O[C@H]1CO	2.8	2.3	-2.3	-1.8[16.7 µM]	1.3	-17.7
C[C@H]1CN([C@@H](C)CO)C(=O)Cc2cc(NC(=O)Nc3ccc4c(c3)OCO4)ccc2O[C@H]1CN(C)C(=O)Nc1ccc(C(F)(F)F)cc1	1.4	6.4	3.2	-2.2[16.7 µM]	-3.4	.
COCC(=O)Nc1ccc2c(c1)OC[C@@H](C)N(C(=O)Cc1ccccn1)C[C@H](C)[C@@H](OC)CN(C)C2=O	-0.6	5.0	-0.6	.	-0.3	-6.5
COc1ccc(-n2c(=O)c3c4c(sc3n3c(=S)[nH]nc23)CCC4)cc1	-24.8*	-234.3	.	18.6	3.3	-4.0
COc1ccc(C(=O)O)cc1S(=O)(=O)N(CCc1ccccc1)Cc1ccccc1	-35.6*	13.7	2.5	0.1	0.8	-7.5
O=C(NC[C@@H]1N[C@@H](CO)[C@H]1c1ccc(-c2cccnc2)cc1)C1CCCC1	-2.1	16.2	20.3	.	7.6	-11.4
CC(C)NC(=O)N1CC[C@H]2[C@@H]1c1cc(Br)ccc1N(C)[C@H]2CO	0.6	-27.8	-0.8	.	?	-33.7
O=C(CSc1nc2ccc(Cl)cc2[nH]1)c1cccs1	-24.6*	.	.	-43.8	-3.3	8.1
C[C@H](CO)N1C[C@H](C)[C@@H](CN(C)S(=O)(=O)c2ccc(Cl)cc2)Oc2c(NC(=O)c3nc4ccccc4s3)cccc2C1=O	-1.9	5.2	0.8	-3.8[16.7 µM]	24.7*	-12.6
CCCCCCCCN1C(=O)[C@H](CC(=O)NCc2cccc3ccccc23)C[C@@]2(C(=O)OC)CC(C)(C)CC=C12	.	.	.	57.8*	-6.5	2.4
O=C(C1CC1)N1CC(=O)N2[C@@H](CO)[C@H](c3ccc(C#CCc4ccccc4)cc3)[C@@H]2C1	1.0	-5.1	.	.	44.8*	-1.8
CN1CCN(/N=C/c2ccc(OCc3ccccc3)cc2)CC1	6.6	?	-2.3	-0.2	23.5*	7.5
O=C(O)c1ccc(-c2nc(-c3ccccc3)cs2)cc1	-20.5*	.	.	-41.4	-2.6	-1.4
O=C(N[C@@H]1CC[C@@H](CCNC(=O)C2CCCCC2)O[C@@H]1CO)c1ccncc1	0.8	20.0	2.1	9.0[16.7 µM]	-9.3	-3.9
O=C(CN1C(=O)NC2(CCCc3ccccc32)C1=O)c1ccc(Br)cc1 (centres undefined)	-36.1*	.	-0.3	6.1	-3.4	-0.6
COc1ccc(S(=O)(=O)Nc2ccc3c(c2)C(=O)N([C@@H](C)CO)C[C@H](C)[C@@H](CN(C)C(=O)NC2CCCCC2)OCCCC[C@H](C)O3)cc1	-2.5	0.8	-0.3	10.6[16.7 µM]	-3.1	-4.3
CC(=O)N1[C@H](C(=O)N[C@H](C)c2ccccc2)[C@@H](CO)[C@@H]2Cn3c(cccc3=O)[C@@H]21	-2.9	.	4.4	.	-1.0	.
O=C(Nc1nnc([C@H]2C[C@H](O)[C@@H](CO)O2)s1)Nc1cccc(Cl)c1Cl	-25.1*	3.0	2.4	-33.5	-6.1	-1.6
CCn1cc(C(=O)OCC(=O)Nc2ccccc2OC(F)F)c(=O)c2ccc(C)nc21	-28.0	0.3	-2.2	-8.6	3.6	-0.2
CNC(=O)c1ccc(-c2nc(-c3ccccc3)cs2)cc1	-4.3	-6.9	.	-24.1	-1.7	-7.5
O=C(CCCN1C(=O)/C(=C/c2ccccc2Cl)SC1=S)NNC(=O)c1ccc(Cl)cc1Cl	6.0	7.6	.	56.6*	-3.7	6.4
SMILES	rRNA inh HTS	PGC1a acetyl inh	PglD DTNB	HIV Env fusion	DENV2 CPE rescue	FN deposition inh
O=C(NCc1ccccc1)[C@H]1CCCN1C(=O)[C@H]1CCCN1C(=O)c1ccccc1	6.7	.	.	-14.4	9.9	-8.2
O=C(COc1ccccc1Cl)Nc1cccc(S(=O)(=O)N2CCCC2)c1	-34.4*	-4.3	-4.3	11.4	5.4	-7.8
CC=Cc1ccc2n(c1=O)C[C@H]1[C@H](CO)[C@@H](C(=O)NCCC)N(Cc3cocn3)[C@@H]21 (mixture of isomers)	2.5	.	7.2	-2.0[16.7 µM]	78.4*	.
C[C@@H]1CN([C@H](C)CO)C(=O)CCCn2cc(nn2)CO[C@@H]1CN(C)S(=O)(=O)c1ccc(-n2cccn2)cc1	1.2	8.8	.	.	-5.7	6.3
C[C@H](CO)N1C[C@H](C)[C@H](CN(C)C(=O)Nc2cccc(F)c2)OCc2cn(nn2)CCCC1=O	1.6	-1.1	1.0	11.6[16.7 µM]	-0.5	-0.8
C[C@@H]1CN([C@H](C)CO)S(=O)(=O)c2ccc(C3=CCCC3)cc2O[C@@H]1CN(C)S(=O)(=O)c1ccc(F)cc1	-0.9	-1.8	-0.4	49.6[16.7 µM]	13.4	.
O=C(O)C(Cc1ccc(O)c([N+](=O)[O-])c1)N1C(=O)c2ccccc2C1=O (centres undefined)	5.7	-2.4	3.9	.	4.1	-2.3
C[C@H](CO)N1C[C@H](C)[C@H](CN(C)C(=O)Nc2ccccc2)Oc2ccc(NS(=O)(=O)c3ccccc3)cc2CC1=O	2.4	1.3	0.4	10.6[16.7 µM]	33.6*	.
CN(C)c1cccc(-c2cc(Nc3ccc(C(C)(C)C)cc3)ncn2)c1	-9.1	.	-6.6	-5.6	?	3.5
Cc1noc(C)c1NC(=O)N(C)C[C@@H]1Oc2ncc(C#CC3CCCCC3)cc2C(=O)N([C@@H](C)CO)C[C@@H]1C	-2.3	-8.5	2.7	9.1[16.7 µM]	2.3	-2.2

Compound activity as filed in PubChem.
